The values below come from ChEMBL document CHEMBL4428067, “Drug Discovery against Psoriasis: Identification of a New Potent FMS-like Tyrosine Kinase 3 (FLT3) Inhibitor, 1-(4-((1H-Pyrazolo[3,4-d]pyrimidin-4-yl)oxy)-3-fluorophenyl)-3-(5-(tert-butyl)isoxazol-3-yl)urea, That Showed Potent Activity in a Psoriatic Animal Model” (J Med Chem, 2016).

The source made the active and inactive calls. The rule behind the calls is not given here.

The species entered for test [1] is Mus musculus. The test can be described thus: Antipsoriatic activity in K14-VEGF transgenic mouse model of psoriasis assessed as decrease in VEGF expression in psoriatic lesion at 0.05% applied tropically over lesion for continuous 29 days by immunohistochemical analysis relative to vehicle control. The test is classed as functional. Further details: scale not given: the % may be the effect or the level left. The method, boiled down:
(§1)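 K14-VEGF mice were treated topically with 0.05% cream or vehicle for 29 days, n=3 per group. Ear skin was paraffin-embedded, cut into 4-µm sections and immunostained. Staining was quantified in 5 random fields, reported as mean ± SD.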

Test [2] is filed under the species Mus musculus. The test is described as follows: Antipsoriatic activity in K14-VEGF transgenic mouse model of psoriasis assessed as lower left quadrant DC cells expressing FLT3 and CD11c in psoriatic plaque lesion at 0.05% applied tropically over lesion for continuous 29 days by flow cytometric analysis (reference value: 72.7%). The test is classed as functional. (In general: In flow cytometry, cells or beads pass a laser one at a time.)

The target of test [3] is T1, Receptor-type tyrosine-protein kinase FLT3 (Mus musculus) (UniProt Q00342).
T1 sequence (whole entry): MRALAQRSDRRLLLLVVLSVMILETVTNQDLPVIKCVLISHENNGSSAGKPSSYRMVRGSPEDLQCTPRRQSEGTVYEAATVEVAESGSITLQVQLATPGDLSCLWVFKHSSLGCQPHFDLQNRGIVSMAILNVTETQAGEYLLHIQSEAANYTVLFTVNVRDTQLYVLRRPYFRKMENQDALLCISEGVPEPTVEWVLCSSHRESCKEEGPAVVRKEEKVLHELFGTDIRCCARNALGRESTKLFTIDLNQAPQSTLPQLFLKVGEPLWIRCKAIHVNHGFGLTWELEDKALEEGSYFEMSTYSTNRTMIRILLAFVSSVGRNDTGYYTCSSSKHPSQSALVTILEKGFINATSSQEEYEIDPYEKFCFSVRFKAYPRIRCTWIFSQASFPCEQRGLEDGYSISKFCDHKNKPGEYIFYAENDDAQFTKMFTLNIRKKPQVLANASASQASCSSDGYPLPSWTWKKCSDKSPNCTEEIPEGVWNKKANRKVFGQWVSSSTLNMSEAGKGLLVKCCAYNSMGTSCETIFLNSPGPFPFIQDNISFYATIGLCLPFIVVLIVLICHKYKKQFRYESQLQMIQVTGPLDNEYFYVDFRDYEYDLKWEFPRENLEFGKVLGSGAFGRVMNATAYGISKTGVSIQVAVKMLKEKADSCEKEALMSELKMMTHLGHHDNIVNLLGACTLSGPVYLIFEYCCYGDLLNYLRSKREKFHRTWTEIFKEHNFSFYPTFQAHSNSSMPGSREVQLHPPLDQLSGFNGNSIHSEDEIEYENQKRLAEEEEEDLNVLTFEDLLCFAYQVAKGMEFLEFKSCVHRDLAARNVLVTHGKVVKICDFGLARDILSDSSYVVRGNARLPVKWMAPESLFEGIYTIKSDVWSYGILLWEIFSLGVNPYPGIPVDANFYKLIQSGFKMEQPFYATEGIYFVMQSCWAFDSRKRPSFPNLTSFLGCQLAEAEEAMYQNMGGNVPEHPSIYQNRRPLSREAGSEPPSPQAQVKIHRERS
The test is described as follows: Inhibition of FLT3 in Balb/c mouse BMDCs assessed as suppression of FLT3L-induced pDC formation measured as lower left quadrant cells level treated on day 9 post 9 days of FLT3L-stimulation measured after 24 hrs by CD11c PerCP and CD45R/B220 FITC staining based flow cytometric analysis (reference value: 36.5%). More on the design: scale not given: the % may be the effect or the level left. The method, boiled down:
(§2)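 BALB/c bone marrow cells were cultured at 1×10^6/ml with FLT3L in supplemented RPMI-1640 for 9 days. Compound in DMSO or 0.1% DMSO was added on day 9 for 24 h. Cells were stained for 30 min with CD11c PerCP plus B220 FITC (pDC: CD11c+ B220+) or MHC II FITC (mDC: CD11c+ MHC II+), then analysed by flow cytometry. Three independent experiments.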

For test [4], the target named is T1, Receptor-type tyrosine-protein kinase FLT3 (Mus musculus). The test is described as follows: Inhibition of FLT3 in Balb/c mouse BMDCs assessed as suppression of FLT3L-induced mDC formation measured as upper left quadrant cells level treated on day 9 post 9 days of FLT3L-stimulation measured after 24 hrs by CD11c PerCP and I-A/I-E (MHC class II) FITC staining based flow cytometric analysis (reference value: 31.8%). More on the design: scale not given: the % may be the effect or the level left. A digest of the protocol:
as §2

The species named for test [5] is Mus musculus. The test can be described thus: Antipsoriatic activity in K14-VEGF transgenic mouse model of psoriasis assessed as upper left quadrant DC cells expressing FLT3 and CD11c in psoriatic plaque lesion at 0.05% applied tropically over lesion for continuous 29 days by flow cytometric analysis (reference value: 9.62%). The test is classed as functional.
The species named for test [6] is Mus musculus. The test can be described thus: Antipsoriatic activity in K14-VEGF transgenic mouse model of psoriasis assessed as lower left quadrant FLT3+/CD11c+/MHC-II+ mDC cells in psoriatic plaque lesion at 0.05% applied tropically over lesion for continuous 29 days by flow cytometric analysis (reference value: 0%).
Test [7] is filed under the species Mus musculus. The test is described as follows: Antipsoriatic activity in K14-VEGF transgenic mouse model of psoriasis assessed as reduction in epidermal thickness at 0.05% applied tropically over lesion for continuous 29 days by H and E staining method relative to vehicle control. It counts as functional, organism-based. The method, boiled down: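 Homozygous K14-VEGF mice, 3–4 months old, with moderate to serious psoriasis; n=3 per group. Cream with 0.05% compound or vehicle cream smeared on lesions. Head and neck tissue sections taken after 29 days of treatment and HE-stained. Baker pathological score from 5 random fields, given as mean and SD. Epidermal thickness from 8 random fields, given as mean ± SEM.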

For test [8], the species on record is Mus musculus. The test is described as follows: Antipsoriatic activity in K14-VEGF transgenic mouse model of psoriasis assessed as upper left quadrant FLT3+/CD11c+/B220+ pDC cells in psoriatic plaque lesion at 0.05% applied tropically over lesion for continuous 29 days by flow cytometric analysis (reference value: 58.4%). The test is classed as functional.
The species named for test [9] is Mus musculus. The test is described as follows: Antipsoriatic activity in K14-VEGF transgenic mouse model of psoriasis assessed as lower left quadrant FLT3+/CD11c+/B220+ pDC cells in psoriatic plaque lesion at 0.05% applied tropically over lesion for continuous 29 days by flow cytometric analysis (reference value: 4.97%). It counts as functional.
Test [10] has as its target T1, Receptor-type tyrosine-protein kinase FLT3 (Mus musculus). The test is described as follows: Inhibition of FLT3 in Balb/c mouse BMDCs assessed as suppression of FLT3L-induced pDC formation measured as upper left quadrant cells level treated on day 9 post 9 days of FLT3L-stimulation measured after 24 hrs by CD11c PerCP and CD45R/B220 FITC staining based flow cytometric analysis (reference value: 45.8%). More on the design: scale not given: the % may be the effect or the level left. A digest of the protocol: as §2

The species named for test [11] is Mus musculus. The test is described as follows: Antipsoriatic activity in K14-VEGF transgenic mouse model of psoriasis assessed as lower left quadrant FLT3+/CD11c+/MHC-II+ mDC cells in psoriatic plaque lesion at 0.05% applied tropically over lesion for continuous 29 days by flow cytometric analysis (reference value: 35.2%).
Test [12] is filed under the species Mus musculus. The test is described as follows: Antipsoriatic activity in K14-VEGF transgenic mouse model of psoriasis assessed as decrease in CD54 expression in psoriatic lesion at 0.05% applied tropically over lesion for continuous 29 days by immunohistochemical analysis relative to vehicle control. More on the design: scale not given: the % may be the effect or the level left. The test is classed as functional. A digest of the protocol: as §1

The target in test [13] is T1, Receptor-type tyrosine-protein kinase FLT3 (Mus musculus). The test can be described thus: Inhibition of FLT3 in Balb/c mouse BMDCs assessed as suppression of FLT3L-induced pDC formation measured as lower right quadrant cells level treated on day 9 post 9 days of FLT3L-stimulation measured after 24 hrs by CD11c PerCP and CD45R/B220 FITC staining based flow cytometric analysis (reference value: 2.8%). More on the design: scale not given: the % may be the effect or the level left. A digest of the protocol: as §2

For `CC(C)(C)c1cc(NC(=O)Nc2ccc(Oc3ncnc4[nH]ncc34)c(F)c2)no1`, the Activity in the test filed under Mus musculus [1] was 90%; in the test filed under Mus musculus [2], 89.5%; in test [3], 47.2%; in [4], 23.5%; in the test filed under Mus musculus [5], 3.22%; in the test listed under Mus musculus [6], 0%. The Activity in the test filed under Mus musculus [8] was 79.4%; in the test listed under Mus musculus [9], 11%; in test [10], 40.3%; in the test listed under Mus musculus [11], 8.58%; in the test listed under Mus musculus [12], 87%; in [13], 4.63%. For the same compound, in the test listed under Mus musculus [7], the outcome was Active.
